# Legend:
# Measles morbillivirus = test: In vitro antiviral activity Virus rating (VR) determined by comparing CPE development in drug-treated cells (T) and virus control cells (C) against, measles; assay type: functional
# Outline: (§1)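 Vero (African green monkey kidney) cells in 10% FBS DMEM, seeded 4 × 10^4 cells/well, confluent over 24 h at 37 °C, 5% CO2. Virus (amount giving full monolayer destruction in 72 h; HSV-2 strain 333, measles Edmonston, para 3 C243) adsorbed 30 min. Compound added after adsorption at seven 0.5-log steps, final 5 × 10^-6 to 5 × 10^-3 M. Duplicate infected wells, single uninfected wells for toxicity.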
# Human alphaherpesvirus 2 = test: In vitro antiviral activity Virus rating (VR) determined by comparing CPE development in drug-treated cells (T) and virus control cells (C) against, Herpes simplex virus-2; assay type: functional; outline: as §1
# Vaccinia virus = test: In vitro antiviral activity Virus rating (VR) determined by comparing CPE development in drug-treated cells (T) and virus control cells (C) against, Vaccinia virus; assay type: functional, Orthopoxvirus vaccinia
# Human respirovirus 3 = test: In vitro antiviral activity Virus rating (VR) determined by comparing CPE development in drug-treated cells (T) and virus control cells (C) against, parainfluenza type 3 (para 3); assay type: functional; outline: as §1
# [1] = Ability of inhibit mammalian uridine phosphorylase
# Adenosine deaminase = molecular target: T1, Adenosine deaminase (Bos taurus, UniProt P56658); test: Ability to inhibit adenosine deaminase
# T1 sequence (P56658 whole entry): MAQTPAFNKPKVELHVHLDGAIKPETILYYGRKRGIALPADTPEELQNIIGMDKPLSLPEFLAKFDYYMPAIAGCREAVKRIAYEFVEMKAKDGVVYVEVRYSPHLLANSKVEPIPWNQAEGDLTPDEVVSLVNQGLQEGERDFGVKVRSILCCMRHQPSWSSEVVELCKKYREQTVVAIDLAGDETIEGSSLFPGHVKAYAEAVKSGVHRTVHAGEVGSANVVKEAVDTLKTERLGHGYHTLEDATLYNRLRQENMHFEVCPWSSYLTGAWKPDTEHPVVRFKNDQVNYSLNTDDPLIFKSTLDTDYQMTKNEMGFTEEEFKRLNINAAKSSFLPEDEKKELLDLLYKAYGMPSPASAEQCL
# Outline: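 Calf intestine adenosine deaminase; substrate and inhibitor kinetic parameters measured spectrophotometrically.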
SMILES,VR (Measles morbillivirus),VR (Human alphaherpesvirus 2),VR (Vaccinia virus),VR (Human respirovirus 3),Ki [1],Ki (Adenosine deaminase)
Nc1ncnc2c1ncn2C1CC(O)C(O)C(COP(=O)(O)O)O1 (stereo not given),0.24,0.44,0,0.16,,
Nc1ccn(C2CC(O)C(O)C(CO)O2)c(=O)n1 (stereo not given),0.5,0,0,0.15,,
Cc1cn(C2CC(O)C(O)C(CO)O2)c(=O)[nH]c1=O (stereo not given),,,,,12 µM,
Nc1ncnc2c1ncn2C1CC(O)C(O)C(CO)O1 (stereo not given),0.9,0,0,0.35,,
O=c1ccn(C2CC(O)C(O)C(COP(=O)(O)O)O2)c(=O)[nH]1 (stereo not given),0.44,0.74,0.28,0.64,,
Nc1ncnc2ncn(C3CC(O)C(O)C(CO)O3)c12 (stereo not given),0,0.08,0.22,0,,
Nc1nc(O)c2ncn(C3CC(O)C(O)C(CO)O3)c2n1 (stereo not given),0.3,1.06,0.19,0,,
O=c1ccn(C2CC(O)C(O)C(CO)O2)c(=O)[nH]1 (stereo not given),0,0.06,0.25,0,,
OCC1OC(n2cnc3c(O)ncnc32)CC(O)C1O (stereo not given),0,0.07,0.1,0.06,,
Nc1nc(N)c2ncn(C3CC(O)C(O)C(CO)O3)c2n1 (stereo not given),0.54,0.62,0.22,0.25,,
Nc1ccn(C2CC(O)C(O)C(COP(=O)(O)O)O2)c(=O)n1 (stereo not given),0.06,,0.25,0.28,,
Nc1nc(Cl)nc2c1ncn2C1CC(O)C(O)C(CO)O1 (stereo not given),0.05,0.34,0.04,0,,
OC[C@H]1O[C@@H](n2cnc3c(O)ncnc32)C[C@@H]1O [DEOXYINOSINE],,,,,,150 µM
OC[C@H]1O[C@@H](n2cnc3c(O)ncnc32)[C@H](O)[C@@H]1O [INOSINE],,,,,,500 µM
Nc1ncnc2c1ncn2[C@@H]1C=C(CO)[C@@H](O)[C@H]1O [NEOPLANOCIN A],0.75,1.39,1.38,1.6,,

# Reference: ChEMBL document CHEMBL1123904, “Synthesis, structure, and biological activity of certain 2-deoxy-beta-D-ribo-hexopyranosyl nucleosides and nucleotides” (J Med Chem, 1987)
